Results as given in ChEMBL document CHEMBL1123812, “Pyrroloisoquinoline antidepressants. 2. In-depth exploration of structure-activity relationships” (J Med Chem, 1987).

Assays:
[1] = target: Sodium-dependent dopamine transporter (Rattus norvegicus, UniProt P23977); experiment: Inhibition of the uptake of tritiated dopamine (DA) in rat synaptosomes; type: subcellular, Brain
[2] = target: Norepinephrine transporter (Rattus norvegicus, UniProt Q9WTR4); experiment: Inhibition of uptake of tritiated norepinephrine (NE) in rat synaptosomes; type: subcellular, Brain
Norepinephrine transporter, sequence (Q9WTR4 whole entry): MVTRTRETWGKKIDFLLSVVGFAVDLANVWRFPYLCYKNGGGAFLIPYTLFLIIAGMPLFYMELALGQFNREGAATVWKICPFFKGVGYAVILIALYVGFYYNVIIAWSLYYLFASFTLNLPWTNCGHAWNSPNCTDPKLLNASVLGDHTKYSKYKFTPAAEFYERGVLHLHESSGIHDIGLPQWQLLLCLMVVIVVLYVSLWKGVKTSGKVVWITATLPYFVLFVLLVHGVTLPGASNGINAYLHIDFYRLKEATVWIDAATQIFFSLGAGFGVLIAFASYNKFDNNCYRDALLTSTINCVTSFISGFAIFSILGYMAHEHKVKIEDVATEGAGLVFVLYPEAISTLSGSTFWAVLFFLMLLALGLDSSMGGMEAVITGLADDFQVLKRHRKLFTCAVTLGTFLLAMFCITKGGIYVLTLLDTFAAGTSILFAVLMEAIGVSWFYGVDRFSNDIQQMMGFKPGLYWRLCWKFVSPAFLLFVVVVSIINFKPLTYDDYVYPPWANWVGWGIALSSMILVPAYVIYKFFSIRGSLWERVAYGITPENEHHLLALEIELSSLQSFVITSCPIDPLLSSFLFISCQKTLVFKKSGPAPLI

[3] = target: T1, Adrenergic receptor alpha-1 (Rattus norvegicus, UniProt P15823+P23944+P43140); experiment: Binding affinity towards alpha-1 adrenergic receptor; type: protein assay
T1 sequence (P15823 whole entry): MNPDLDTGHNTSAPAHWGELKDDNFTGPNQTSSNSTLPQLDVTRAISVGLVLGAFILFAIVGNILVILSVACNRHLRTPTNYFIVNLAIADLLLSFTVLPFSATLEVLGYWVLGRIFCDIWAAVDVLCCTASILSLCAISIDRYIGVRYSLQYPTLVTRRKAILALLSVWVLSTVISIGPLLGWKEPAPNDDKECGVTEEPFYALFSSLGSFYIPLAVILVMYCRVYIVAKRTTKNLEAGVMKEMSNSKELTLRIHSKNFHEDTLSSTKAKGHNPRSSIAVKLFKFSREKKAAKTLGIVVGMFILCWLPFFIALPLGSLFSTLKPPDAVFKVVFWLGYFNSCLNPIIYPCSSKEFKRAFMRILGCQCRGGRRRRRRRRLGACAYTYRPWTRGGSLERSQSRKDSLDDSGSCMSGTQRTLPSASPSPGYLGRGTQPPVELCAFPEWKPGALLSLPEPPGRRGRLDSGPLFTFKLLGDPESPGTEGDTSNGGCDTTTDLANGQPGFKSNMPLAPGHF
T1 sequence (P23944 whole entry): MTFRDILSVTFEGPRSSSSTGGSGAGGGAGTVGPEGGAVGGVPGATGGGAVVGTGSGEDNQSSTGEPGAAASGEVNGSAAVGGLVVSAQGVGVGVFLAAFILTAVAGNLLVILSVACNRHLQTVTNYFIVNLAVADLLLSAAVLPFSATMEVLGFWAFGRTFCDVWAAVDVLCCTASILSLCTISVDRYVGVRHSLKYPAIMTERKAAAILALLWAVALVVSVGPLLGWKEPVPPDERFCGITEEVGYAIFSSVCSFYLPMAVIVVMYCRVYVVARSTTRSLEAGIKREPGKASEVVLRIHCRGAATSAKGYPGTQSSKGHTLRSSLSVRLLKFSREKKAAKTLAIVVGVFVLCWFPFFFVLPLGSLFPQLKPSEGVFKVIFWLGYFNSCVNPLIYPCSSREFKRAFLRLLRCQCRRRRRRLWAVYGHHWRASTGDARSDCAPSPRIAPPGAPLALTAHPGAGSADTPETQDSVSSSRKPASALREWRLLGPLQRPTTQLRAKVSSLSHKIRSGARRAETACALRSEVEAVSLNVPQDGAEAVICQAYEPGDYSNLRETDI
T1 sequence (P43140 whole entry): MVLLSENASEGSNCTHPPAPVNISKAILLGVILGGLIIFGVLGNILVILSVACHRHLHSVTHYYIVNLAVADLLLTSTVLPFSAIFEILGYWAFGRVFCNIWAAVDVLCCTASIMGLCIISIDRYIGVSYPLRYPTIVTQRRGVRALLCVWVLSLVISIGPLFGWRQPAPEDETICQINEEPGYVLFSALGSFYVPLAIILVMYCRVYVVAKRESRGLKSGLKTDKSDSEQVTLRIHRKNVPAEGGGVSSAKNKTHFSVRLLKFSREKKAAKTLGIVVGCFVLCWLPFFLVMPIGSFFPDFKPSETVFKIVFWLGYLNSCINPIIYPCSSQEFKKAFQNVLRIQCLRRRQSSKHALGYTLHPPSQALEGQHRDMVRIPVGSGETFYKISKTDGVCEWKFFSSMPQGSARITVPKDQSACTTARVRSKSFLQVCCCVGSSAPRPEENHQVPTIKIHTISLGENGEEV

Mus musculus [4] = species: Mus musculus; experiment: Antagonism of tetrabenazine (TBZ)-induced depression in mice measured for ptosis; type: functional
Summary of the method: (§1)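 Nonfasted male Swiss Webster mice, 18–24 g, ten per dose level and in saline controls. Test compound given ip 30 min before tetrabenazine 32 mg/kg ip; dose expressed as free base. Motor activity and ptosis scored. Control response ≤90% corrected by Abbott's formula.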

Mus musculus [5] = species: Mus musculus; experiment: Antagonism of tetrabenazine (TBZ)-induced depression measured in mice by motor activity; type: functional; summary of the method: as §1
Mus musculus [6] = species: Mus musculus; experiment: Gross behavioral effects ascertained in mice; W indicates weak stimulant or depressant activity of little significance.; type: functional, organism-based
Summary of the method: (§2)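 Male Swiss Webster mice, 18–24 g, three per dose, given ip doses of 1, 3, 10, 30, 100 and 300 mg/kg. Observed for gross behavior and held for 4 days. Scored as weak (W), stimulant (S), depressant (D) or convulsant (C).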

[7] = target: Norepinephrine transporter (Rattus norvegicus) (UniProt Q9WTR4); experiment: Ability to inhibit the uptake of [3H]norepinephrine (NE) 0.1 uM concentration at rat brain synaptosomes; type: functional, subcellular
Norepinephrine transporter (Rattus norvegicus), sequence (Q9WTR4 as listed by the source): as the sequence (Q9WTR4 whole entry) above
Summary of the method: (§3)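 Male Wistar rat brain synaptosomes (P2 fraction): hypothalamus for NE, striatum for DA, cerebral cortex for 5-HT. Buffer is Tris- or HEPES-buffered salt medium with glucose, ascorbate and nialamide, pH 7.4 at 37 °C. Preincubated 10 min at 37 °C with compound. Uptake started with [3H]NE 100–300 nM, [3H]DA 50–300 nM or [3H]5-HT 100–200 nM, incubated 3 min (DA) or 6–10 min (NE, 5-HT). Blanks held on ice. Filtered, counted by scintillation.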

[8] = target: Sodium-dependent serotonin transporter (Rattus norvegicus) (UniProt P31652); experiment: Ability to inhibit the uptake of [3H]- serotonin(5-HT) 0.1 uM concentration at rat brain synaptosomes; type: functional, subcellular; summary of the method: as §3
Sodium-dependent serotonin transporter (Rattus norvegicus), sequence (P31652 whole entry): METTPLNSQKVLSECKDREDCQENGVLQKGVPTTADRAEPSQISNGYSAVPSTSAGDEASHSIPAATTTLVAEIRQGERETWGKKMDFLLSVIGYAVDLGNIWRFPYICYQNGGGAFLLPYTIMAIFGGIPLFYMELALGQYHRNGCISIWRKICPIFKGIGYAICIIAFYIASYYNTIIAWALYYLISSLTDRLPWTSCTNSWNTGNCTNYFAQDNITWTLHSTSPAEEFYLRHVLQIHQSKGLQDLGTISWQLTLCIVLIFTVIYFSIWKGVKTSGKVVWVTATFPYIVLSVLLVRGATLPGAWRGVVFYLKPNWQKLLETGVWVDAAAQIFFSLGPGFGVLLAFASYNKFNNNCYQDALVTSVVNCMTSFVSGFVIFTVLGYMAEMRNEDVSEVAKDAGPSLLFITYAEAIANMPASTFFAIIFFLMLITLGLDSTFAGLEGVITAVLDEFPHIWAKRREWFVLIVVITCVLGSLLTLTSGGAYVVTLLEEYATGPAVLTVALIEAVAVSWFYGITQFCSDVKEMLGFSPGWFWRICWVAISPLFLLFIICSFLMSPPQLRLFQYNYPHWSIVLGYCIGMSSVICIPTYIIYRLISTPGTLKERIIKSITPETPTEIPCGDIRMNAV

[9] = target: Sodium-dependent dopamine transporter (Rattus norvegicus) (UniProt P23977); experiment: Inhibition of tritiated dopamine (DA) uptake at 0.1 uM concentration; type: functional; summary of the method: as §3
Sodium-dependent dopamine transporter (Rattus norvegicus), sequence (P23977 whole entry): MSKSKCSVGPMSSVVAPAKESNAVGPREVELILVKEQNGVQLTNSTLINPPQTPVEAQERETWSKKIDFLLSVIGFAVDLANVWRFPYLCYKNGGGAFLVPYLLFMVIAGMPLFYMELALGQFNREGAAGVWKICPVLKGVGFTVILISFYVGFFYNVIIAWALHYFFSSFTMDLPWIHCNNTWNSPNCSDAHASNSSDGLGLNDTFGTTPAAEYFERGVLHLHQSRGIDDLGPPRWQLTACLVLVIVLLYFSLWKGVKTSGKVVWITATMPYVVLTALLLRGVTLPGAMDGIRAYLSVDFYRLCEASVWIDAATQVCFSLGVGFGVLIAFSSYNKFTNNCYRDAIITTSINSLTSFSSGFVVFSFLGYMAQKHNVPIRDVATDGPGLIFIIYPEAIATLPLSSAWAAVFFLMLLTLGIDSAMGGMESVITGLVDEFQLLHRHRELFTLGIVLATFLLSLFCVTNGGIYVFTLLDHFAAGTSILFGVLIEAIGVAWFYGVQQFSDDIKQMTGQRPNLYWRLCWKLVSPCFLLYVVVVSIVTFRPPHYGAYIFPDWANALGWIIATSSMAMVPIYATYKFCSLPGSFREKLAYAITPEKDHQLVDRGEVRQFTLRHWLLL

[10] = target: Sodium-dependent dopamine transporter (Rattus norvegicus) (UniProt P23977); experiment: Ability to inhibit the uptake of [3H]dopamine (DA) 0.1 uM concentration at rat brain synaptosomes; type: functional, subcellular; summary of the method: as §3
Mus musculus [11] = species: Mus musculus; experiment: Gross behavioral effects ascertained in mice; S indicates significant stimulant properties.; type: functional, organism-based; summary of the method: as §2

Sodium-dependent dopamine transporter, sequence (P23977 whole entry): as above

SMILES | Ki [2] | ED50 (Mus musculus [4]; Mus musculus, read-out: ED50) | ED50 (Mus musculus [5]; Mus musculus, read-out: ED50) | inhibition [7] | inhibition [8] | inhibition [10] | other results
FC(F)(F)c1cccc([C@@H]2CN3CCC[C@@H]3c3ccccc32)c1 (stereo in doubt; (-)-37b) | 2570 nM | – | – | – | – | – | Ki [1]: 7690 nM; Ki [3]: 30 nM
Br.c1ccc([C@@H]2CN3CCCCC[C@H]3c3ccccc32)cc1 | – | ~40 mg/kg | ~40 mg/kg | 13% | 6% | – | behavior (Mus musculus [6]): Weak; inhibition [9]: 19%
Br.CCCCc1ccc([C@@H]2CN3CCC[C@H]3c3ccccc32)cc1 | – | – | > 30 mg/kg | 13% | 3% | 5% | behavior (Mus musculus [6]): Weak
Br.F[C@]1(c2ccccc2)CN2CCC[C@H]2c2ccccc21 | 30.7 nM | 1.2 mg/kg | ~3 mg/kg | – | 6% | 26% | behavior (Mus musculus [6]): Weak
c1ccc([C@@H]2CN3CCC[C@@H]3c3ccccc32)cc1 (stereo in doubt; (-)-7b) | – | – | – | – | – | – | ED50 (Mus musculus [4]): 8.3 mg/kg; ED50 (Mus musculus [5]): >30 mg/kg; Ki [1]: 1340 nM; Ki [3]: 262 nM
Br.Oc1cccc([C@@H]2CN3CCC[C@H]3c3ccccc32)c1 | 15.1 nM | 3.1 mg/kg | > 30 mg/kg | – | – | – | behavior (Mus musculus [11]): Stimulant; Ki [1]: 44.8 nM
Br.COc1cccc([C@@H]2CN3CCC[C@H]3c3ccccc32)c1 | 16.1 nM | > 60 mg/kg | > 60 mg/kg | – | – | – | behavior (Mus musculus [6]): Weak; inhibition [9]: 35%
Br.Nc1ccc([C@@H]2CN3CCC[C@@H]3c3ccccc32)cc1 | 0.2 nM | ~0.01 mg/kg | ~0.02 mg/kg | – | – | – | behavior (Mus musculus [11]): Significant stimulant; Ki [1]: 0.86 nM
Br.c1ccc([C@H]2CN3CCC[C@H]3c3ccsc32)cc1 | 1.4 nM | 0.79 mg/kg | 5 mg/kg | – | – | – | behavior (Mus musculus [11]): Significant stimulant; Ki [1]: 5.2 nM
c1ccc(C[C@@H]2CN3CCC[C@H]3c3ccccc32)cc1 | – | – | – | 100% | -3% | 15% | –
FC(F)(F)c1cc([C@@H]2CN3CCC[C@@H]3c3ccccc32)cc(C(F)(F)F)c1 | – | – | – | 58% | 25% | 5% | –
Br.c1ccc([C@@H]2Cc3ccccc3[C@@H]3CCCN23)cc1 | – | 0.87 mg/kg | > 30 mg/kg | 7% | – | 0% | behavior (Mus musculus [6]): Weak
Br.C[C@]1(c2ccccc2)CN2CCC[C@H]2c2ccccc21 | 1.25 nM | 0.44 mg/kg | 27.2 mg/kg | – | – | – | behavior (Mus musculus [11]): Significant stimulant; Ki [1]: 7.4 nM
FC(F)(F)c1ccc([C@@H]2CN3CCC[C@H]3c3ccccc32)cc1 | – | – | – | -1% | 15% | – | inhibition [9]: 7%
Br.FC(F)(F)c1ccccc1[C@@H]1CN2CCC[C@@H]2c2ccccc21 | – | > 3 mg/kg | > 3 mg/kg | 42% | 2% | 14% | –
O=C(O)c1ccccc1[C@@H]1CN2CCC[C@@H]2c2ccccc21 | – | – | – | 0% | 6% | 3% | –
CC(=O)Nc1ccc([C@@H]2CN3CCC[C@H]3c3ccccc32)cc1 | – | 1.8 mg/kg | 4.4 mg/kg | 27% | – | 57% | behavior (Mus musculus [6]): Weak
FC(F)(F)c1cccc([C@@H]2CN3CCC[C@@H]3c3cccc(Cl)c32)c1 | ~100 nM | – | – | – | 5% | 8% | –
C[C@H]1[C@H](c2ccccc2)c2ccccc2[C@@H]2CCCN21 | – | 3.3 mg/kg | ~30 mg/kg | 62% | 15% | 17% | behavior (Mus musculus [6]): Weak
FC(F)(F)c1cc([C@@H]2CN3CCC[C@H]3c3ccccc32)cc(C(F)(F)F)c1 | – | – | – | 0% | -3% | -3% | –
FC(F)(F)c1ccccc1[C@@H]1CN2CCC[C@H]2c2ccccc21 | – | – | – | 12% | 4% | 0% | –
O=C(O)c1ccccc1[C@@H]1CN2CCC[C@H]2c2ccccc21 | – | – | – | 1% | 1% | 5% | –
N#Cc1ccccc1[C@@H]1CN2CCC[C@@H]2c2ccccc21 | – | > 3 mg/kg | > 3 mg/kg | 71% | 6% | 33% | –
c1ccc([C@@H]2CN3CCC[C@@H]3c3ccccc32)cc1 (stereo in doubt; (+)-7b) | – | – | – | – | – | – | ED50 (Mus musculus [4]): 0.05 mg/kg; ED50 (Mus musculus [5]): 0.59 mg/kg; Ki [1]: 4.4 nM; Ki [3]: 83 nM
C#Cc1ccc([C@@H]2CN3CCC[C@@H]3c3ccccc32)cc1 | – | ~0.5 mg/kg | ~0.5 mg/kg | – | – | – | behavior (Mus musculus [11]): Significant stimulant
Cc1ccccc1[C@@H]1CN2CCC[C@H]2c2ccccc21 | – | – | – | 12% | -6% | -1% | –
